Laboratory results reported in ChEMBL document CHEMBL2157880, “Synthesis, antimycobacterial and antibacterial activity of ciprofloxacin derivatives containing a N-substituted benzyl moiety” (2012).
Converted amounts (≈) assume the structure as drawn.

Assays:
Assay type in all cases: functional
Staphylococcus aureus [1] = assay: Antibacterial activity against Staphylococcus aureus ATCC 2592 after 18 to 24 hrs by NCCLS method
How it was run: (§1)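 Standard NCCLS (M100-S11) MIC testing against Gram-positive and Gram-negative strains. Plates were incubated at 35 °C for 18–24 h. The MIC was read as the lowest concentration giving complete inhibition of visible bacterial growth.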

Staphylococcus aureus [2] = assay: Antibacterial activity against methicillin-resistant Staphylococcus aureus 10-11 after 18 to 24 hrs by NCCLS method
How it was run: (§2)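 Incubated at 35 °C for 18–24 h under NCCLS (M100-S11) standards. MIC was read as the lowest concentration giving complete inhibition of visible bacterial growth.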

Enterococcus faecalis [3] = assay: Antibacterial activity against Enterococcus faecalis 10-7 after 18 to 24 hrs by NCCLS method; how it was run: as §1
Escherichia coli [4] = assay: Antibacterial activity against Escherichia coli 10-1 after 18 to 24 hrs by NCCLS method; how it was run: as §1
Klebsiella pneumoniae [5] = assay: Antibacterial activity against extended spectrum beta-lactamases producing Klebsiella pneumoniae 10-3 after 18 to 24 hrs by NCCLS method; how it was run: as §1
[6] = test system: Mycobacterium tuberculosis; assay: Antimycobacterial activity against Mycobacterium tuberculosis H37Rv ATCC 27294 by microplate alamar blue assay
How it was run: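 Microplate Alamar Blue fluorescence assay on strain H37Rv ATCC 27294. MIC was the lowest concentration cutting fluorescence by ≥90% against the mean of replicate bacterium-only controls.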

Staphylococcus aureus [7] = assay: Antibacterial activity against methicillin-sensitive Staphylococcus aureus 10-11 after 18 to 24 hrs by NCCLS method; how it was run: as §1
Enterococcus faecium [8] = assay: Antibacterial activity against Enterococcus faecium 10-6 after 18 to 24 hrs by NCCLS method; how it was run: as §1
Klebsiella pneumoniae [9] = assay: Antibacterial activity against Klebsiella pneumoniae 10-3 after 18 to 24 hrs by NCCLS method; how it was run: as §1
Staphylococcus aureus [10] = assay: Antibacterial activity against methicillin-sensitive Staphylococcus aureus 10-13 after 18 to 24 hrs by NCCLS method; how it was run: as §1
Klebsiella pneumoniae [11] = assay: Antibacterial activity against Klebsiella pneumoniae 10-2 after 18 to 24 hrs by NCCLS method; how it was run: as §1
Staphylococcus aureus [12] = assay: Antibacterial activity against methicillin-resistant Staphylococcus aureus 10-13 after 18 to 24 hrs by NCCLS method; how it was run: as §2
Enterococcus faecalis [13] = assay: Antibacterial activity against Enterococcus faecalis 10-5 after 18 to 24 hrs by NCCLS method; how it was run: as §1
Streptococcus pneumoniae [14] = assay: Antibacterial activity against Streptococcus pneumoniae 10-1 after 18 to 24 hrs by NCCLS method; how it was run: as §1
Pseudomonas aeruginosa [15] = assay: Antibacterial activity against Pseudomonas aeruginosa 10-5 after 18 to 24 hrs by NCCLS method; how it was run: as §1
Staphylococcus aureus [16] = assay: Antibacterial activity against methicillin-resistant Staphylococcus aureus 10-15 after 18 to 24 hrs by NCCLS method; how it was run: as §2
[17] = test system: Staphylococcus epidermidis; assay: Antibacterial activity against methicillin-sensitive Staphylococcus epidermidis 10-15 after 18 to 24 hrs by NCCLS method; how it was run: as §2
Pseudomonas aeruginosa [18] = assay: Antibacterial activity against Pseudomonas aeruginosa 10-20 after 18 to 24 hrs by NCCLS method; how it was run: as §1
[19] = test system: Staphylococcus epidermidis; assay: Antibacterial activity against methicillin-sensitive Staphylococcus epidermidis 10-11 after 18 to 24 hrs by NCCLS method; how it was run: as §1
Escherichia coli [20] = assay: Antibacterial activity against Escherichia coli 10-2 after 18 to 24 hrs by NCCLS method; how it was run: as §1
Klebsiella pneumoniae [21] = assay: Antibacterial activity against Klebsiella pneumoniae 10-4 after 18 to 24 hrs by NCCLS method; how it was run: as §1
Streptococcus pneumoniae [22] = assay: Antibacterial activity against Streptococcus pneumoniae 10-6 after 18 to 24 hrs by NCCLS method; how it was run: as §1
Escherichia coli [23] = assay: Antibacterial activity against Escherichia coli 10-3 after 18 to 24 hrs by NCCLS method; how it was run: as §1
Pseudomonas aeruginosa [24] = assay: Antibacterial activity against Pseudomonas aeruginosa 10-12 after 18 to 24 hrs by NCCLS method; how it was run: as §1
[25] = test system: Staphylococcus epidermidis; assay: Antibacterial activity against methicillin-resistant Staphylococcus epidermidis 10-10 after 18 to 24 hrs by NCCLS method; how it was run: as §2
Pseudomonas aeruginosa [26] = assay: Antibacterial activity against Pseudomonas aeruginosa 10-15 after 18 to 24 hrs by NCCLS method; how it was run: as §1
Staphylococcus aureus [27] = assay: Antibacterial activity against methicillin-sensitive Staphylococcus aureus 10-14 after 18 to 24 hrs by NCCLS method; how it was run: as §1
Escherichia coli [28] = assay: Antibacterial activity against extended spectrum beta-lactamases producing Escherichia coli 10-2 after 18 to 24 hrs by NCCLS method; how it was run: as §1
Escherichia coli [29] = assay: Antibacterial activity against Escherichia coli ATCC 25922 after 18 to 24 hrs by NCCLS method; how it was run: as §1
Enterococcus faecium [30] = assay: Antibacterial activity against Enterococcus faecium 10-9 after 18 to 24 hrs by NCCLS method; how it was run: as §1
Pseudomonas aeruginosa [31] = assay: Antibacterial activity against Pseudomonas aeruginosa 10-9 after 18 to 24 hrs by NCCLS method; how it was run: as §1
Pseudomonas aeruginosa [32] = assay: Antibacterial activity against Pseudomonas aeruginosa 10-18 after 18 to 24 hrs by NCCLS method; how it was run: as §1
Escherichia coli [33] = assay: Antibacterial activity against extended spectrum beta-lactamases producing Escherichia coli 10-3 after 18 to 24 hrs by NCCLS method; how it was run: as §1
Escherichia coli [34] = assay: Antibacterial activity against extended spectrum beta-lactamases producing Escherichia coli 10-4 after 18 to 24 hrs by NCCLS method; how it was run: as §1
Enterococcus faecalis [35] = assay: Antibacterial activity against Enterococcus faecalis 10-6 after 18 to 24 hrs by NCCLS method; how it was run: as §1
Klebsiella pneumoniae [36] = assay: Antibacterial activity against extended spectrum beta-lactamases producing Klebsiella pneumoniae 10-2 after 18 to 24 hrs by NCCLS method; how it was run: as §1
Klebsiella pneumoniae [37] = assay: Antibacterial activity against extended spectrum beta-lactamases producing Klebsiella pneumoniae 10-1 after 18 to 24 hrs by NCCLS method; how it was run: as §1
[38] = test system: Staphylococcus epidermidis; assay: Antibacterial activity against methicillin-resistant Staphylococcus epidermidis 10-13 after 18 to 24 hrs by NCCLS method; how it was run: as §2

| SMILES | MIC (Staphylococcus aureus [1]) | MIC (Staphylococcus aureus [2]) | MIC (Enterococcus faecalis [3]) | MIC (Escherichia coli [4]) | MIC (Klebsiella pneumoniae [5]) | MIC [6] | MIC (Staphylococcus aureus [7]) | MIC (Enterococcus faecium [8]) | MIC (Klebsiella pneumoniae [9]) | MIC (Staphylococcus aureus [10]) | MIC (Klebsiella pneumoniae [11]) | MIC (Staphylococcus aureus [12]) | MIC (Enterococcus faecalis [13]) | MIC (Streptococcus pneumoniae [14]) | MIC (Pseudomonas aeruginosa [15]) | MIC (Staphylococcus aureus [16]) | MIC [17] | MIC (Pseudomonas aeruginosa [18]) | MIC [19] | MIC (Escherichia coli [20]) | other results |
| --- | --- | --- | --- | --- | --- | --- | --- | --- | --- | --- | --- | --- | --- | --- | --- | --- | --- | --- | --- | --- | --- |
| COc1cc(CN2CCN(c3cc4c(cc3F)c(=O)c(C(=O)O)cn4C3CC3)CC2)ccc1OCc1ccccc1 | 2 µg/mL (≈ 3.59 µM) | > 128 µg/mL | 32 µg/mL (≈ 57.4 µM) | > 128 µg/mL | > 128 µg/mL | 16 µg/mL (≈ 28.7 µM) | 0.5 µg/mL (≈ 0.897 µM) | 16 µg/mL (≈ 28.7 µM) | 32 µg/mL (≈ 57.4 µM) | 2 µg/mL (≈ 3.59 µM) | > 128 µg/mL | > 128 µg/mL | 32 µg/mL (≈ 57.4 µM) | 16 µg/mL (≈ 28.7 µM) | 32 µg/mL (≈ 57.4 µM) | > 128 µg/mL | 32 µg/mL (≈ 57.4 µM) | 32 µg/mL (≈ 57.4 µM) | 1 µg/mL (≈ 1.79 µM) | 32 µg/mL (≈ 57.4 µM) | MIC (Klebsiella pneumoniae [21]): > 128 µg/mL; MIC (Streptococcus pneumoniae [22]): 32 µg/mL (≈ 57.4 µM); MIC (Escherichia coli [23]): > 128 µg/mL; MIC (Pseudomonas aeruginosa [24]): 32 µg/mL (≈ 57.4 µM); MIC [25]: 128 µg/mL (≈ 230 µM); MIC (Pseudomonas aeruginosa [26]): 64 µg/mL (≈ 115 µM); MIC (Staphylococcus aureus [27]): 1 µg/mL (≈ 1.79 µM); MIC (Escherichia coli [28]): > 128 µg/mL; MIC (Escherichia coli [29]): 0.5 µg/mL (≈ 0.897 µM); MIC (Enterococcus faecium [30]): 32 µg/mL (≈ 57.4 µM); MIC (Pseudomonas aeruginosa [31]): 64 µg/mL (≈ 115 µM); MIC (Pseudomonas aeruginosa [32]): 32 µg/mL (≈ 57.4 µM); MIC (Escherichia coli [33]): > 128 µg/mL; MIC (Escherichia coli [34]): > 128 µg/mL; MIC (Enterococcus faecalis [35]): 64 µg/mL (≈ 115 µM); MIC (Klebsiella pneumoniae [36]): > 128 µg/mL; MIC (Klebsiella pneumoniae [37]): > 128 µg/mL; MIC [38]: 64 µg/mL (≈ 115 µM) |
| O=C(O)c1cn(C2CC2)c2cc(N3CCN(Cc4ccccc4)CC3)c(F)cc2c1=O | 0.25 µg/mL (≈ 0.593 µM) | 64 µg/mL (≈ 152 µM) | 16 µg/mL (≈ 38 µM) | > 128 µg/mL | > 128 µg/mL | 1 µg/mL (≈ 2.37 µM) | 0.25 µg/mL (≈ 0.593 µM) | 16 µg/mL (≈ 38 µM) | 16 µg/mL (≈ 38 µM) | 0.25 µg/mL (≈ 0.593 µM) | > 128 µg/mL | 64 µg/mL (≈ 152 µM) | 16 µg/mL (≈ 38 µM) | 16 µg/mL (≈ 38 µM) | 16 µg/mL (≈ 38 µM) | 16 µg/mL (≈ 38 µM) | 16 µg/mL (≈ 38 µM) | 16 µg/mL (≈ 38 µM) | 32 µg/mL (≈ 75.9 µM) | 16 µg/mL (≈ 38 µM) | MIC (Klebsiella pneumoniae [21]): > 128 µg/mL; MIC (Streptococcus pneumoniae [22]): 16 µg/mL (≈ 38 µM); MIC (Escherichia coli [23]): 16 µg/mL (≈ 38 µM); MIC (Pseudomonas aeruginosa [24]): 16 µg/mL (≈ 38 µM); MIC [25]: 16 µg/mL (≈ 38 µM); MIC (Pseudomonas aeruginosa [26]): 32 µg/mL (≈ 75.9 µM); MIC (Staphylococcus aureus [27]): 0.25 µg/mL (≈ 0.593 µM); MIC (Escherichia coli [28]): > 128 µg/mL; MIC (Escherichia coli [29]): 0.25 µg/mL (≈ 0.593 µM); MIC (Enterococcus faecium [30]): 16 µg/mL (≈ 38 µM); MIC (Pseudomonas aeruginosa [31]): 16 µg/mL (≈ 38 µM); MIC (Pseudomonas aeruginosa [32]): 8 µg/mL (≈ 19 µM); MIC (Escherichia coli [33]): > 128 µg/mL; MIC (Escherichia coli [34]): 16 µg/mL (≈ 38 µM); MIC (Enterococcus faecalis [35]): 16 µg/mL (≈ 38 µM); MIC (Klebsiella pneumoniae [36]): > 128 µg/mL; MIC (Klebsiella pneumoniae [37]): > 128 µg/mL; MIC [38]: 0.5 µg/mL (≈ 1.19 µM) |
